Compound activity deposited in PubChem BioAssay by Johns Hopkins Ion Channel Center.
RGS4 inh = inhibitors of human RGS4; AID 463165; HEK293 M3R/RGS4 inducible, Fluo-4 calcium flux; hits give high values; triggered by carbachol at its EC20; 310,000 compounds, 0.45% hits; B-score at 10 µM;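 active = B-score, a plate-corrected calcium signal, over three deviations above library mean, with baseline fluorescence within five deviations of library mean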;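 note: RGS4 expression induced by doxycycline in cells with stable M3 receptor; B-score is computed from the integrated fluorescence ratio over baseline after carbachol; higher B-score means a larger calcium signal and so more RGS4 inhibition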
Target sequence (P49798 whole entry, looked up): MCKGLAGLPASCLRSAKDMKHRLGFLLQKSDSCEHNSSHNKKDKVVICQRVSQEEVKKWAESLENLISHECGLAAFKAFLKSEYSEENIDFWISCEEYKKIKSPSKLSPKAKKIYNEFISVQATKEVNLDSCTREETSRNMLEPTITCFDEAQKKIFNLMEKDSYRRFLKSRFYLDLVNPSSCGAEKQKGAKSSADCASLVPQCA
MrgX1 ag = human MrgX1 receptor agonism, primary screen; B-score at 10 µM; 310,000 compounds, 0.44% hits; MrgX1-HEK293 cells, Fluo-4 calcium fluorescence, agonist mode; hits give high values;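 active = calcium response B-score plate-corrected fluorescence ratio at least 3 library SD, with starting fluorescence B-score inside 5 SD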
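times = overnight plating, then 30 min 37 °C plus 30 min room-temperature dye loading | assay system = stable human MrgX1 HEK293 cell line | input = fifteen thousand cells per well | signal = kinetic calcium dye fluorescence, Fluo-4 NW | dosing = compound delivered in addition one of three | read-out = B-scored fluorescence response ratio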
RGS4 pot = RGS4 potentiation or activation | HEK293 M3R/inducible RGS4, carbachol calcium flux Fluo4; hits give low values | B-score at 10 µM | 310,000 compounds, 0.92% hits | AID 463111;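 active = B-score of the integrated calcium signal more than 4 SD below the library mean, with starting fluorescence not abnormally high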;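 note: negative B-score means reduced calcium response which marks RGS4 activation or potentiation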
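Assay system: HEK293 FlpIn-TREx cells, stable M3R, doxycycline-inducible RGS4 / Probe or stimulus: carbachol, ECmax concentration / Times: overnight RGS4 induction, 30 min dye load 37 °C, 20 min compound RT / Signal: kinetic calcium fluorescence imaging with Fluo4-AM dye, 2 µM / Measure: Agonist-evoked peak-minus-minimum fluorescence over baseline, integrated ratio, B score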
MrgX1 antag = human MrgX1 receptor antagonism, primary screen; B-score at 10 µM; 310,000 compounds, 1.3% hits; AID 588676; MRGX1-HEK293 calcium flux, Fluo-4, BAM8-22 antagonism; hits give low values;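 active = calcium-response B-score plate-corrected more than 3 library SD below zero, starting fluorescence within 5 deviations, no agonist response on first addition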;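 note: peak minus trough fluorescence over baseline after final BAM8-22 challenge near maximal dose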
MrgX1 PAM = allosterically activates human MrgX1 receptor signaling | B-score at 10 µM | MrgX1-HEK293, Fluo-4 calcium flux, FDSS; hits give high values | Q96LB2 | 310,000 compounds, 0.63% hits;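 active = plate-corrected calcium response at least 3 library SD above typical, normal starting fluorescence, not activating the receptor alone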;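 note: compound read alongside a low EC10 to EC30 dose of BAM8-22 agonist; peak minus trough fluorescence over baseline measured at the second addition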
Of the large screens only hits and unclear results are named; the others gave an inactive call. Hits are enriched below; roughly 3.5% of the tested compounds scored in any of these assays.

CN(CC(=O)Nc1cccc(F)c1)C(=O)CCCNC(=O)c1ccc(Cl)cc1	none
CC1CCN(CCCCOc2ccc(F)cc2)CC1	none
Cc1ccnc(SC2CC(=O)N(c3ccc(F)cc3)C2=O)n1 (stereo unspecified)	none
C/C(CCc1oc2ccc(Br)cc2c1-c1ccc(C)o1)=N/O	MrgX1 antag -6.3
CC(=O)Nc1ccc(NC(=O)CCC(=O)OCC(=O)c2ccc(C)c([N+](=O)[O-])c2)cc1	MrgX1 antag -5.6
CC1(C)CC(=O)C/C(=N/NC(=O)COc2ccc3ccccc3c2Br)C1	MrgX1 antag -8
COc1cc(/C=C2/C(=O)N(c3cccc(Br)c3)N=C2C)cc(OC)c1O	MrgX1 ag 62
Nc1cc(=O)[nH]c(SCC(=O)Nc2cccc(Cl)c2)n1	none
O=C(C[n+]1cc(Br)cc2ccccc21)c1ccc(Cl)cc1	MrgX1 PAM 7.4
Cc1c(CCOC(=O)CC23CC4CC(CC(C4)C2)C3)sc[n+]1Cc1ccccc1	RGS4 pot -7.7
Nc1ccc(-n2cnc3cc([N+](=O)[O-])ccc32)cc1	none
Cc1cc(Cl)ccc1OCC(=O)NN1C(=O)C2C3C=CC(C3)C2C1=O (stereo unspecified)	MrgX1 antag -6.1
O=C(CN1CCCCC1)N1c2ccccc2Oc2ccccc21	RGS4 pot -7.5
Cc1ccccc1S(=O)(=O)N(CC(O)CN1C(=O)NC(C)(C)C1=O)c1ccccc1 (stereo unspecified)	none
O=C(Cc1ccc(S(=O)(=O)N2CCOCC2)s1)N1CCN(S(=O)(=O)c2cccc(Cl)c2)CC1	none
CCCCCCCCCCOC(=O)Cn1c(COc2cccc(C)c2)[n+](C)c2ccccc21	RGS4 pot -8.5, MrgX1 antag -5.9
Cc1ccc(CN2CCNC(=O)C2CC(=O)N(C)C2CCCCC2)cc1 (stereo unspecified)	none
O=C(NCC(c1cccnc1)N1CCN(c2ccc(F)cc2)CC1)c1ccccc1 (stereo unspecified)	none
CCCCCCCCCCOC(=O)C[N+](C)(C)C/C=C(/C)Cl	MrgX1 antag -5.3
Cc1cccc(C)c1NC(=O)C(C)Sc1nnc(C)n1CC1CCCO1 (stereo unspecified)	none (no result: MrgX1 ag, MrgX1 antag, MrgX1 PAM)
FC(F)Sc1ccc(NC(=S)NCC2CCCCC2)cc1	MrgX1 antag -5.12
COC(=O)Cn1c(=NC(=O)c2ccc(Cl)s2)sc2cc(C)ccc21	MrgX1 antag -5.9
CCCc1cc(-c2[nH]ncc2-c2ccc3c(c2)OCCCO3)c(O)cc1O	RGS4 pot -7.9
CC(C)C(CCNC1CCN(C)CC1)c1ccc(Cl)cc1 (stereo unspecified)	none
CCC(C)NC(=O)Nc1ccc(C)cc1C (stereo unspecified)	none
Cc1nn2c3ccccc3n(CCN3CCCCC3)c2nc1=O	MrgX1 antag -6
CCOCCCNc1ncnc2c1[nH]c1ccccc12	none
O=c1c2ccc(Cl)cc2nc(-c2cccc(C(F)(F)F)c2)n1O	MrgX1 ag 47
CC1CN(CCCCOc2cccc(Oc3ccccc3)c2)CC(C)O1 (stereo unspecified)	none
Cc1occc1C(=O)N1CCN(S(=O)(=O)c2ccccc2)CC1	none
OC(c1cc(-c2ccc(C(F)(F)F)cc2)nc(C(F)(F)F)c1)C1CCCCN1 (stereo unspecified)	RGS4 pot -7.8, MrgX1 antag -5.4
COc1cc(/C=N/NC(=O)C23CC4CC(CC(C4)C2)C3)cc(Br)c1O	none
Cc1ccc(CS(=O)Cc2ccc(C(=O)NCCc3ccccc3)o2)cc1 (stereo unspecified)	none
CC[n+]1c(/C=C/Nc2ccccc2)oc2ccccc21	none
CN(C)CCNc1oc(COc2ccc(Cl)cc2Cl)nc1C#N	MrgX1 antag -6.5
CCCCCCCCCCOC(=O)Cn1c(COc2ccc(OC)cc2)[n+](C)c2ccccc21	RGS4 pot -9.1, MrgX1 antag -9.1
COc1ccccc1/C=C/C(=O)N1CCOCC1	RGS4 pot -7.8
CCCCOc1ccccc1C(=O)N(Cc1ccco1)C1CCS(=O)(=O)C1 (stereo unspecified)	none
O=C1OC[C@H](Cc2ccc3c(c2)OCO3)/C1=C\c1ccc2c(c1)OCO2	MrgX1 antag -4.6
CC(Sc1nnc(NC2CCCCC2)s1)C(=O)Nc1ccc2c(c1)C(=O)c1ccccc1C2=O (stereo unspecified)	none
